Source: PubChem BioAssay
In the library only some 1.9% were active in any assay of this set; here they are far more common.
TLR4-MyD88 BLA: inhibitors of human TLR4-MyD88 binding. actives 0.18% (n = 200,000). O00206+Q99836. inhibition, % at 8.4 µM. HeLa CL3-4 TLR4/MyD88 BLA complementation, FRET ratio; in the data active means inhibition above about 25%;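 further: 0% = vehicle and 100% = reference inhibitor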
NTR1 agonist: NTR1 (human) agonism | NTR1-U2OS beta-arrestin-GFP spot imaging, agonist mode | activation, % at 20 µM | actives 0.17% (n = 330,000) | AID 493036;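 active means activation at or above 40% of the spot to cytoplasm intensity ratio, with at least 20 cells analyzed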;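 further: 0% = DMSO without peptide and 100% = 100 nM NTR1 peptide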
NOD2 RIPK2 PPI: blocks binding of human NOD2 to RIPK2 | O43353 | CHO BLA complementation NOD2-RIPK2, CCF4 ratio | inhibition, % at 4.98 µM | actives 0.38% (n = 360,000) | AID 624267; in the data active means inhibition above about 21%;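 further: 0% = vehicle only and 100% = reference blocker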
MC4R barr agon: human MC4R agonism via beta-arrestin; actives 0.98% (n = 360,000); activation, % at 8.9 µM; U2OS MC4R beta-arrestin complementation, luminescence; percent of melanotan II response, DMSO zero; P32245;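 active means activation above a per-plate cutoff, the mean activation of sample wells on that plate plus 3 SD, cut at about 8% in these data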
TLR9-MyD88 block: blocks human TLR9 binding to MyD88 | Q9NR96+Q99836 | CHO BLA complementation TLR9-MyD88, CCF4 FRET ratio | inhibition, % at 4.98 µM | actives 0.21% (n = 340,000);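 active means inhibition above the mean over all tested compounds plus 3 SD, cut at about 21% in these data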;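 further: 0% = DMSO only wells and 100% = clavulanate BLA inhibitor control wells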
MC4R antagonist: antagonists of human melanocortin 4 receptor (MC4R); MC4R-expressing cells, MTII-stimulated cAMP, LANCE TR-FRET; inhibition, % at 6.5 µM; actives 0.48% (n = 360,000); AID 540295;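 active means inhibition above its plate's cutoff, the mean of tested wells on that plate plus 3 SD, cut at about 29% in these data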;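 further: 0% = Melanotan II alone and 100% = Melanotan II plus saturating MCL0020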
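Assay system: U2OS-MC4R stable cell line; Also added: Melanotan II; Technique: Eu-cAMP/anti-cAMP TR-FRET, emission 671 nm; Times: 30-min compound, 1-h challenge, 1-h detection, room temperature.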
MC4R barr ag: human MC4R beta-arrestin agonism confirmation. activation, % at 8.9 µM. actives 31% (n = 2,400). U2OS MC4R beta-arrestin recruitment, luminescence; scaled DMSO 0%, Melanotan II 100%. AID 602192. shares compounds with MC4R barr agon;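 active means mean activation across replicates above the hit cutoff set in the earlier primary screen, cut at about 8% in these data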
MOR DOR agonist: OPRM1-OPRD1 heterodimer agonism counter-screen; shares compounds with MC4R barr agon; U2OS PathHunter beta-arrestin, beta-gal luminescence; percent of deltorphin B response, DMSO zero; activation, % at 9.2 µM; actives 5.8% (n = 2,400);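 active means mean activation across replicates exceeds the hit threshold derived in the earlier primary screen, cut at about 18% in these data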;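 further: 100% = deltorphin B at 0.9 µM final and 0% = DMSO alone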
Target sequence (P35372 whole entry, looked up): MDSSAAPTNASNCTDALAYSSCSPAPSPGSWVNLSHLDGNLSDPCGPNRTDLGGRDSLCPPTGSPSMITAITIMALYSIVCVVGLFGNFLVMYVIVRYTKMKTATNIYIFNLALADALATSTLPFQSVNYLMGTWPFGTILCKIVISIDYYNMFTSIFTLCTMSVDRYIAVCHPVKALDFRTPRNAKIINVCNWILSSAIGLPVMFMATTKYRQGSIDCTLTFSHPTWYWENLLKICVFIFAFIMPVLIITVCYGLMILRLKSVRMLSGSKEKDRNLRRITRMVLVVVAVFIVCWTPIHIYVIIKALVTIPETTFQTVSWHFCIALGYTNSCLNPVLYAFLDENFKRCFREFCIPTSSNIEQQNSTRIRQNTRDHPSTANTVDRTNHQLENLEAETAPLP
Target sequence (P41143 whole entry, looked up): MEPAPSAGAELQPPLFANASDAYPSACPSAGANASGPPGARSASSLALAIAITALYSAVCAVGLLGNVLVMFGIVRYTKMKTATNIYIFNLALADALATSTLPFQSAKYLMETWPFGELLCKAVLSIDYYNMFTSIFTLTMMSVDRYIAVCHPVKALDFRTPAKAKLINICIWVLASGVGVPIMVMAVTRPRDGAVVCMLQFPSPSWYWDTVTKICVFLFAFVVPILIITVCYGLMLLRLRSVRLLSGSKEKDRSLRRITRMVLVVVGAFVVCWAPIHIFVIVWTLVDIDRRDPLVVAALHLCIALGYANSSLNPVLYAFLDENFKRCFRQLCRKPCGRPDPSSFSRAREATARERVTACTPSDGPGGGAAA
* = called active by the depositor; nt = not tested or not shown.

SMILES	TLR4-MyD88 BLA	NTR1 agonist	NOD2 RIPK2 PPI	MC4R barr agon	TLR9-MyD88 block	MC4R antagonist	MC4R barr ag	MOR DOR agonist
O=C(NC(=S)Nc1ccc(S(=O)(=O)N2CCCCCC2)cc1)c1cccs1	0.5	6.5	7.6	12.8*	-11.1	4.4	9.4*	4.6
CN1C[C@@H](CO)O[C@@H](n2cnc3c(N4CCOCC4)ncnc32)C1	nt	nt	4.3	-0.7	nt	5.8	nt	nt
Cc1ccc(-c2nnc(-c3ccc(NC(=O)Cc4cccs4)cc3)o2)cc1	-9.7	4.4	-12.1	35.9*	4.9	-1.7	21.7*	4.6
CC(=O)c1nn(-c2cccc(Br)c2)cc1C(=O)c1ccc(Cl)cc1	-2.2	3.3	-4.4	32.2*	-0.1	-5.4	12.5*	5.7
CC(N)C(=O)NC(CO)C(O)C(N)C=O (stereo not drawn)	nt	nt	4.6	-1.2	-1.1	-1.8	nt	nt
Cc1cccc2sc(NC(=O)C3CCCN(S(=O)(=O)c4cccc5nonc45)C3)nc12 (stereo not drawn)	-12.3	4.0	8.5	9.9*	8.8	5.8	2.7	7.0
CC(=O)N1CC(C)Oc2ccc(S(=O)(=O)NC(CC(=O)O)c3ccccc3)cc21 (stereo not drawn)	nt	0.5	0.7	-2.1	3.7	0.1	nt	nt
Cc1ccc(-c2c(C)c(-c3ccc(F)cc3)nc(N)c2C#N)o1	2.0	3.9	-5.9	13.2*	-7.7	10.3	1.3	9.7
O=C1CCCN1CC(O)CS(=O)(=O)Cc1ccc(Cl)cc1 (stereo not drawn)	nt	0.5	-9.2	0.5	nt	-8.7	nt	nt
Cc1ccc(NS(=O)(=O)c2ccc(C(=O)OCC(=O)NCC3CCCO3)cc2)cc1 (stereo not drawn)	0.7	2.4	-1.8	-2.1	-2.1	2.6	nt	nt
COCCOc1ccc(C(F)(F)F)cc1NC(=O)c1ccc(C)cc1	-5.2	0.4	-5.9	14.6*	-17.4	-1.7	1.1	6.3
COc1ccccc1NC(=O)Nc1cc(C(C)C)ccc1C	nt	-1.8	0.2	18.9*	1.9	-4.1	-1.3	8.1
Clc1cccc(Cl)c1CON/C=N/c1ncnc2sccc12	-1.8	5.5	3.7	11.8*	0.1	9.8	3.3	4.7
Nc1nonc1-n1nnc(C(=O)N/N=C/c2ccc(OCc3ccc(F)cc3)cc2)c1COc1ccccc1	nt	5.0	-13.5	19.5*	-4.1	19.5	8.2	2.9
COc1cc(S(=O)(=O)N2CCN(C(=O)c3ccccc3)CC2)c(OC)cc1Br	2.8	-0.2	-8.2	-1.4	6.2	-1.1	nt	nt
CC1CCCCN1S(=O)(=O)c1ccc(S(=O)(=O)N2CCN(c3ccccc3)CC2)cc1 (stereo not drawn)	-4.4	9.2	-5.7	9.8*	-8.6	2.4	15.2*	4.0
COc1ccc(C(=O)N/N=C(\C)CC(=O)Nc2ccccn2)cc1OC	nt	0.5	-9.8	0.1	4.1	9.6	nt	nt
CCCCOc1ccc(C(=O)Nc2ccc(SC(F)F)cc2)cc1OC	-1.0	0.0	-2.9	9.9*	-2.1	7.7	15.8*	7.3
O=C(Nc1ccccn1)c1ccc(C(=O)Nc2ccccn2)cc1	nt	-0.8	-4.4	1.5	-10.6	24.5	nt	nt
CC(=O)NC1C(Oc2ccc3c(C)cc(=O)oc3c2)OC(COC(C)=O)C(OC(C)=O)C1OC(C)=O (stereo not drawn)	-3.7	-0.7	2.9	-2.2	-11.8	19.8	nt	nt
O=S(=O)(CC(CN1CCOCC1)N1CCOCC1)c1ccccc1 (stereo not drawn)	-5.7	-0.8	-2.2	9.6*	12.7	3.4	1.5	1.6
CC(=O)c1nn(-c2ccc(Cl)cc2)cc1C(=O)c1ccccc1	nt	0.0	13.2	18.3*	-3.8	0.6	3.8	16.0
O=C(Nc1nnc(COc2ccccc2F)s1)Nc1ccccc1F	nt	4.6	8.5	12.0*	3.0	16.0	5.9	9.6
O=Nc1ccc(NO)c2ccccc12	nt	nt	-3.1	-2.5	-6.9	-20.0	nt	nt
CC(C)NC(=O)c1cc(C(=O)c2cc(Cl)ccc2O)coc1=N	0.8	0.7	5.0	-1.1	7.3	-3.3	nt	nt
SMILES	TLR4-MyD88 BLA	NTR1 agonist	NOD2 RIPK2 PPI	MC4R barr agon	TLR9-MyD88 block	MC4R antagonist	MC4R barr ag	MOR DOR agonist
O=c1c2ccccc2sn1-c1ccc(Cl)cc1Cl	nt	nt	7.9	0.4	-7.3	-3.9	nt	nt
CN1CCN(c2ccc(NC(=O)c3sc4ccccc4c3Cl)cc2)CC1	-3.8	2.0	8.7	-2.8	10.0	5.7	nt	nt
O=C(CNCC1CCCCC1)Nc1ccc(OC(F)(F)F)cc1	3.3	6.3	2.2	14.6*	7.4	-2.7	8.1	8.9
COc1ccc(OC)c2sc(NC(=O)c3cccc(N4C(=O)CCC4=O)c3)nc12	nt	0.8	-2.7	-1.2	2.4	6.5	nt	nt
COc1ccccc1CNC(=O)c1nn(C)c2c1CS(=O)(=O)c1ccccc1-2	nt	0.5	9.2	-1.7	-3.7	10.8	nt	nt
COc1ccc(C(=O)COC(=O)c2ccc(-n3cnnn3)cc2)c(OC)c1	nt	4.5	-5.0	13.5*	0.8	10.9	4.9	5.8
Cc1ccc(Oc2nnc(-c3ccccc3)cc2C#N)cc1	10.1	5.2	-0.3	27.4*	17.6	6.3	4.8	9.0
O=C(Nc1ccc(OC(F)(F)C(F)F)c(NC(=O)c2cccc(F)c2)c1)c1cccc(F)c1	-10.7	0.8	-10.9	20.9*	-9.2	13.8	6.6	4.3
COc1cc(N2CCCC2)c(OC)cc1/C=C(/C#N)c1cccc(F)c1	13.0	nt	-1.5	0.8	-7.1	2.8	nt	nt
COc1ccc(/C=C/c2c(-c3ccc(OC)cc3)sc3cc(OC)c(OC)cc23)cc1	nt	6.4	-2.5	1.1	3.7	21.8	nt	nt
CSc1ccc(CCNC(=O)CSc2ccsc2[N+](=O)[O-])cc1	1.9	-1.0	1.6	11.2*	-2.4	0.3	3.5	12.4
COc1ccccc1-c1cc(NC(C)=O)c2ncc(-c3ccccc3)n2c1	nt	nt	-1.9	16.3*	nt	13.5	18.1*	2.9
COc1ccccc1-n1c(SCC(=O)NCC2CCCO2)nc2c([nH]c3ccccc32)c1=O (stereo not drawn)	nt	-0.1	9.3	-8.5	-6.8	3.0	nt	nt
O=S(=O)(c1ccc(Br)s1)N1CCN(CCOc2ccccc2)CC1	nt	-0.8	-5.9	-2.5	-2.4	-6.4	nt	nt
O=C(Nc1ccc(Cl)c(Cl)c1)Nc1ccccc1NS(=O)(=O)c1cccs1	6.8	3.6	-1.5	-1.7	-5.6	5.8	nt	nt
O=S(=O)(NC1CC1)c1ccc(S(=O)(=O)N2CCN3CCCC3C2)cc1 (stereo not drawn)	3.0	0.8	-5.0	-0.5	-5.0	-0.6	nt	nt
